The values below come from ChEMBL document CHEMBL5046217, “Discovery of New Imidazo[2,1-b]thiazole Derivatives as Potent Pan-RAF Inhibitors with Promising In Vitro and In Vivo Anti-melanoma Activity” (J Med Chem, 2021).

Series [1] concerns Panel leukemia (Carcinoma cell lines). Put plainly: cells. The conditions noted are these: Homo sapiens, 48 h, read-out: INH.
The subject of series [2] is UACC-62. Put plainly: Antiproliferative activity against human UACC-62 cells assessed as cell growth inhibition measured after 48 hrs by SRB assay. The conditions noted are these: UACC-62, 48 h.
Series [3] deals with MDA-MB-435. Put plainly: Antiproliferative activity against human MDA-MB-435 cells assessed as cell growth inhibition measured after 48 hrs by SRB assay. The following applies: MDA-MB-435, 48 h. On the technique in general: The SRB assay estimates cell density from bound dye.
The subject of series [4] is Panel colon (Carcinoma cell lines). The series can be described thus: Antiproliferative activity against human Panel colon (Carcinoma cell lines) assessed as cell growth inhibition measured after 48 hrs by SRB assay.
Series [5] concerns Panel melanoma (Carcinoma cell lines). Put plainly: Antiproliferative activity against human Panel melanoma (Carcinoma cell lines) assessed as cell growth inhibition measured after 48 hrs by SRB assay.
Series [6] has as its target Fibroblast growth factor receptor 1 (Homo sapiens, UniProt P11362). The series can be described thus: Inhibition of FGFR1 (unknown origin) incubated for 1 hr by qPCR analysis. In general terms: Quantitative PCR measures a nucleic acid by following its amplification.
For series [7], the target named is Mitogen-activated protein kinase 11 (Homo sapiens, UniProt Q15759). Put plainly: Inhibition of MAPK11 (unknown origin) incubated for 1 hr by qPCR analysis. An outline of the steps: (§1)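 Competition binding assay. Kinases were either T7-phage-tagged (grown in an E. coli BL21-derived host) or expressed in HEK-293 cells and DNA-tagged. […] Bound kinase was eluted with non-biotinylated ligand and quantified by qPCR.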
Mitogen-activated protein kinase 11, sequence (Q15759 whole entry): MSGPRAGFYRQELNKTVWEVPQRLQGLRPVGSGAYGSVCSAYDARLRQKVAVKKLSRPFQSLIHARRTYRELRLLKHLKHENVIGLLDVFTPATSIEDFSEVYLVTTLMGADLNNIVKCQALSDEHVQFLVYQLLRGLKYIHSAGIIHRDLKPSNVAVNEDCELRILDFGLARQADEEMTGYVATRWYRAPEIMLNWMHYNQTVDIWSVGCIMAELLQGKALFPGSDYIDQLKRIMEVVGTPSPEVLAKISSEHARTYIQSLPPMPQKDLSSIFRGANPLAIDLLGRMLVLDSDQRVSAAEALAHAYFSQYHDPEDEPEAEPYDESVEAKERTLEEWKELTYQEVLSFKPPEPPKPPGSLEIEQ

Series [8] concerns Panel ovarian (Carcinoma cell lines). Put plainly: cells. The following applies: Homo sapiens, 48 h, read-out: INH.
Series [9] concerns UACC-62. The series can be described thus: Antiproliferative activity against human UACC-62 cells assessed as total growth inhibition measured after 48 hrs by SRB assay. The following applies: UACC-62, 48 h.
Series [10] deals with SK-MEL-2. Put plainly: Antiproliferative activity against human SK-MEL-2 cells assessed as cell growth inhibition measured after 48 hrs by SRB assay. The following applies: SK-MEL-2, 48 h.
Series [11] addresses Mitogen-activated protein kinase 14 (Homo sapiens, UniProt Q16539). Put plainly: Inhibition of MAPK14 (unknown origin) incubated for 1 hr by qPCR analysis. In short, it runs like this: as §1
Series [12] in a line: in vitro. The conditions noted are these: human, BJ cells and Malme-3M cells.
The nature of series [13]: Cytotoxicity against human BJ cells assessed as cell growth inhibition incubated for 48 hrs by MTT assay. It counts as toxicity, cell-based. An outline of the steps:
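BJ1 normal skin fibroblasts were seeded at 10 × 10³ cells/well with compound in triplicate wells and grown in DMEM-F12 at 37 °C, 5% CO₂, across an eight-point dilution series. Growth inhibition was calculated as (1 − T/C) × 100, and IC50 was taken from the dose–response curve.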

Series [14] relates to LOX IMVI. The series can be described thus: Antiproliferative activity against human LOX IMVI cells assessed as total growth inhibition measured after 48 hrs by SRB assay.
Series [15] deals with SK-MEL-28. Put plainly: Antiproliferative activity against human SK-MEL-28 cells assessed as cell growth inhibition measured after 48 hrs by SRB assay. The conditions noted are these: SK-MEL-28, 48 h.
The subject of series [16] is SK-MEL-5. Put plainly: Antiproliferative activity against human SK-MEL-5 cells assessed as cell growth inhibition measured after 48 hrs by SRB assay. The following applies: SK-MEL-5, 48 h.
The target of series [17] is Serine/threonine-protein kinase B-raf (Homo sapiens, UniProt P15056). The series can be described thus: Inhibition of human wild type BRAF using myelin basic protein as substrate in presence of [gamma-33P]ATP incubated for 40 mins by scintillation counting method. In short, it runs like this:
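Radiometric kinase assay run at Reaction Biology. Kinase (5−10 mU) in 25 mM Tris pH 7.5, 0.02 mM EGTA, 10 mM magnesium acetate with 0.66 mg/mL myelin basic protein and [γ-33P]ATP at 1 μM ATP. Reaction started with Mg-ATP and run 40 min at room temperature, then stopped with 3% phosphoric acid. Spotted on P30 filtermat, washed, scintillation counted.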

In series [18] the test system is Panel prostate (Carcinoma cell lines). The series can be described thus: Antiproliferative activity against human Panel prostate (Carcinoma cell lines) assessed as cell growth inhibition measured after 48 hrs by SRB assay.
In series [19] the test system is Panel breast (Carcinoma cell lines). The series can be described thus: Antiproliferative activity against human Panel breast (Carcinoma cell lines) assessed as cell growth inhibition measured after 48 hrs by SRB assay.
In series [20] the test system is Panel ovarian (Carcinoma cell lines). The series can be described thus: Antiproliferative activity against human Panel ovarian (Carcinoma cell lines) assessed as cell growth inhibition measured after 48 hrs by SRB assay.
Series [21] concerns LOX IMVI. Put plainly: Antiproliferative activity against human LOX IMVI cells assessed as cell growth inhibition measured after 48 hrs by SRB assay.
The test system of series [22] is SK-MEL-5. The series can be described thus: Antiproliferative activity against human SK-MEL-5 cells assessed as total growth inhibition measured after 48 hrs by SRB assay. The conditions noted are these: SK-MEL-5, 48 h.

Serine/threonine-protein kinase B-raf, sequence (P15056 whole entry): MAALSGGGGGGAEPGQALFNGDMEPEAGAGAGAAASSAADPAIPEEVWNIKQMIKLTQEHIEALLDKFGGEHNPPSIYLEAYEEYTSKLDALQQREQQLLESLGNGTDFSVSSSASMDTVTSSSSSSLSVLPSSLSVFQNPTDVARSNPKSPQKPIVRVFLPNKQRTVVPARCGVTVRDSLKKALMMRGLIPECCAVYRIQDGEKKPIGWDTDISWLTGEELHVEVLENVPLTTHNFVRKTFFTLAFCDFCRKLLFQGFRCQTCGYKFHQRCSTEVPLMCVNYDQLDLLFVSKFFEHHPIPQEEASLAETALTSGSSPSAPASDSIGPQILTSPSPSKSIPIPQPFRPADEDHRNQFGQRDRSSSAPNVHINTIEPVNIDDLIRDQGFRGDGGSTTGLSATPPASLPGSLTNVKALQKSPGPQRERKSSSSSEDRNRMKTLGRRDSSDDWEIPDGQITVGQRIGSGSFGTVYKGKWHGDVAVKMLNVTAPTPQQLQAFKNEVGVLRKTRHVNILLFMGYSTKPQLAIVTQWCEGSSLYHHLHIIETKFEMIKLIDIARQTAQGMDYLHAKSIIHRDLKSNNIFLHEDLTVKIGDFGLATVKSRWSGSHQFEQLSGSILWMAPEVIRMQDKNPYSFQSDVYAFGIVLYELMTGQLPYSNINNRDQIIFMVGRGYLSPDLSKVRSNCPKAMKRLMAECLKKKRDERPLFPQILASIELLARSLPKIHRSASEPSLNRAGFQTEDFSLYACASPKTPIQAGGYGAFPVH
Mitogen-activated protein kinase 14, sequence (Q16539 whole entry): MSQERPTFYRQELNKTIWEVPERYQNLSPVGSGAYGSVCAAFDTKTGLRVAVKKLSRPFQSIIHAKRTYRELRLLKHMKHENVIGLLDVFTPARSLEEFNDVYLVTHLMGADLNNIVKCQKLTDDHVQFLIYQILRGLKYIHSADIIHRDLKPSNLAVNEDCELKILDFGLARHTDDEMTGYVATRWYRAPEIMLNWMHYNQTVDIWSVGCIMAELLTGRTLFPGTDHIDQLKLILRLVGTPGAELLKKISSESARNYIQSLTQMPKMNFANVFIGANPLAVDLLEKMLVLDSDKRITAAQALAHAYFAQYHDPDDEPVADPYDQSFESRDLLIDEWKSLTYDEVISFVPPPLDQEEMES
Fibroblast growth factor receptor 1, sequence (P11362 whole entry): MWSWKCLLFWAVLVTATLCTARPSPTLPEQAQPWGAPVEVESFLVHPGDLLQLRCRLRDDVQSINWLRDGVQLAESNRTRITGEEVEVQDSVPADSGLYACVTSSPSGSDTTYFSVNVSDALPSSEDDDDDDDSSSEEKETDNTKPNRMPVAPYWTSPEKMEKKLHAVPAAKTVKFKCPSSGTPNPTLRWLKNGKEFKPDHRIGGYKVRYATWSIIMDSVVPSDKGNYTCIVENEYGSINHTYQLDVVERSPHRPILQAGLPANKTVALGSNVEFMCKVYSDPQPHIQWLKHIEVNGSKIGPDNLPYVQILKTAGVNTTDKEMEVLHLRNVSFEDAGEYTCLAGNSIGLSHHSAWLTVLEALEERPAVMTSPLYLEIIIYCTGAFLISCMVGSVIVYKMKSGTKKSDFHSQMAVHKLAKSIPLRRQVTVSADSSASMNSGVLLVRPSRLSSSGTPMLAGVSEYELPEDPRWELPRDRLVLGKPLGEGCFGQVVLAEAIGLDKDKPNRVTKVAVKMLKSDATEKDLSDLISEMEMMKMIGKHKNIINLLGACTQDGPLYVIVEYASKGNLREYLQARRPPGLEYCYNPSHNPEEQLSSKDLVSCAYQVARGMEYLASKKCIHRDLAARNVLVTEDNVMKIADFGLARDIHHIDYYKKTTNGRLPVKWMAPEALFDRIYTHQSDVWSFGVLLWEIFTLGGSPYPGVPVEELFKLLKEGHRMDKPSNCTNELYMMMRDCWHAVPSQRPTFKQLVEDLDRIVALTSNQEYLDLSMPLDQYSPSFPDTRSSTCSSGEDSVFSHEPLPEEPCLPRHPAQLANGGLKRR

As for `O=S(=O)(NCCCNc1nccc(-c2c(-c3cccc(O)c3)nc3sccn23)n1)c1cccc(F)c1`, the inhibition at 10 µM in series [1] stood at 93.8%; in series [8], 75%. Also, the IC50 (usually the concentration at which inhibition is half-maximal) was 0.75 µM in series [2]; 2 µM in [3]; 3.02 µM in [4]; 2.03 µM in series [5]; 10.6 µM in [6]; 0.98 µM in series [7]. The IC50 was 2.32 µM in series [10]; 1.78 µM in [11]; 2.29 µM in [15]; 1.06 µM in series [16]; 0.0042 µM in series [17]; 2.38 µM in series [18]. The IC50 worked out at 2.41 µM in series [19], 2.97 µM in series [20] and 1.91 µM in [21]. Also, the values for the TGI in series [9], in series [14] and in series [22] were 2.73 µM, 5.82 µM and 2.28 µM, respectively. Also, in [12], the selectivity ratio amounted to 17.4. In [13], the IC50 at 48 h came out at 45.2 µM.
